# Screening results: PubChem BioAssay, several laboratories
# Most compounds without a hit are left out; they make up all but 12% or so of the library.
# Lmaj promast = reduces viability of Leishmania major promastigotes. resazurin fluorescence viability. hit rate 9% among 200,000. AID 1063. inhibition, % at 10 µM;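 also: promastigotes grown with compound for 44 hours at 28 °C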
# Rad51 HR inh = Rad51 (human) homologous recombination inhibition; Q06609; inhibition, % at 10 µM; hRad51 DNA strand exchange, fluorescence dequenching; hit rate 0.085% among 200,000;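 active = inhibition above 40% at the single screening dose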;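 also: 0% = DMSO control wells and 100% = blanks with heterologous ssDNA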
#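 Test system: preformed human Rad51 ssDNA filaments. Compound dosing: single dose, 10 µM final compound. Incubation: filaments 15 min 37 °C, then compound 30 min. Technique: FRET fluorescence dequenching, excitation 485 nm, emission 520 nm. Read-out basis: percent inhibition from fluorescence, normalised to plate control and blank means. Benchmarks: plate controls and plate blanks.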
# PKD1 kinase inh = blocks activity of human protein kinase D1; PKD1 kinase fluorescence polarization assay; hit rate 0.056% among 200,000; Q15139; AID 797; inhibition, % (concentration not given with the values)
# CHOP inh = inhibitors of CHOP induction in ER stress response | CHO-K1 CHOP-promoter luciferase, tunicamycin-induced, 15-18 h | AID 2732 | inhibition, % at 10 µM | hit rate 3.8% among 220,000;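 active = compounds that reduced the stress-induced luciferase reporter signal by more than about 70% of percent inhibition, limit read from the data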;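 also: 0% = tunicamycin plus vehicle and 100% = wells without tunicamycin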
# Arbovirus inh = blocks arbovirus infection. hit rate 0.37% among 200,000. arbovirus infection cell-based antiviral screen. inhibition, % at 10 µM; in the data active = inhibition above about 30%
# Wee1 stabilizer = human Wee1 degradation inhibition, primary screen | P30291 | AID 1321 | HeLa Luc-Wee1K328M stability, luciferase luminescence; 100% = proteasome inhibitor MG132 effect | reporter increase, % at 5 µM | hit rate 1.2% among 220,000;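 active = activation above the mean of all tested compounds plus 3 SD, set per screening run, cut at about 8.8% in these data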;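 also: cells exposed to compound for 20 h before luminescence read; 0% = DMSO alone and 100% = MG132 at 30 µM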
# Target sequence (P30291 whole entry K328M): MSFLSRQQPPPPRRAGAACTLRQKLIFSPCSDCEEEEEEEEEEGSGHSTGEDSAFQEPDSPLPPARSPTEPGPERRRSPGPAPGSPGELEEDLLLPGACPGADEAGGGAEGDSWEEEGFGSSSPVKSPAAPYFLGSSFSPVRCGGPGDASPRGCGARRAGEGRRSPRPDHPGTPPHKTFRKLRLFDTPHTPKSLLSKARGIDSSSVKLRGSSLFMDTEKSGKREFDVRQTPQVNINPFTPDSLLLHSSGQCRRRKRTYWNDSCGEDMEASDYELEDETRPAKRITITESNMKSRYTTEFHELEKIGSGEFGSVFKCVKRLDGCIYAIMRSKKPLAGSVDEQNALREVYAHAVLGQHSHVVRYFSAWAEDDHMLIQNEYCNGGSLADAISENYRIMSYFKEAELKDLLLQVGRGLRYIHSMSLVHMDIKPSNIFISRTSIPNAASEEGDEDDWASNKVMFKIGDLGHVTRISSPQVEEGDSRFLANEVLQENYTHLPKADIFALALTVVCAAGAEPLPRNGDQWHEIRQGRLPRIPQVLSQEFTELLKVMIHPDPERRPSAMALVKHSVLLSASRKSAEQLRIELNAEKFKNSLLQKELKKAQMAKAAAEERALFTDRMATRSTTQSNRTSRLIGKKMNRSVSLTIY
# An asterisk follows results filed as active; . = not tested or not shown. Rule as the data show it, unless noted: active = inhibition above about 50%; inactive = the rest.
SMILES,Lmaj promast,Rad51 HR inh,PKD1 kinase inh,CHOP inh,Arbovirus inh,Wee1 stabilizer
Cc1nc([N+](=O)[O-])c(Br)n1CC(=O)c1ccc(Cl)cc1,99*,3,1,-64,-42,2
CCCn1c(CC)nc([N+](=O)[O-])c1S(=O)(=O)c1ccccc1,100*,-7,0,34,-32,-1
COC(=O)c1sc(N2C(=O)c3oc4ccccc4c(=O)c3C2c2cccc(O)c2)nc1C (stereo unspecified),.,1,.,75*,.,1
S=C(N/N=C/c1ccc2ncccc2c1)Nc1cccnc1,5,18,1,35,-1,1
O=C1CCCN1CCCNc1ncnc2c1[nH]c1ccc(Cl)cc12,39,-6,-3,1,-6,-2
CCN(CC)CCCN(C(=O)c1cccs1)c1nc(-c2ccc(OC)cc2)cs1,101*,-1,-12,-4,-41,-3
CCN(CC)C(=O)CSc1nnc(COc2cccc(C)c2)n1C,-3,.,4,17,-1,-2
CC(=O)Nc1ccc(NC(=O)c2ccc(COc3ccc4c(C)cc(=O)oc4c3)cc2)cc1,50,-1,-9,-8,-8,2
CCS(=O)(=O)N1CCN(Cc2ccc([N+](=O)[O-])cc2)CC1,-5,3,2,-1,-3,0
COc1cc(/C=N/Nc2ccc(F)cc2F)cc(OC)c1O,68*,3,-6,-168,-30,3
Cc1cc(C)cc(NC(=O)CCN2CC(C)OC(C)C2)c1 (stereo unspecified),80*,4,-12,8,5,-2
CSc1cccc(NC(=O)CN(Cc2ccc(Cl)cc2)S(C)(=O)=O)c1,20,-6,-4,93*,5,-2
COc1ccc(-c2oc(NC(=O)CCl)c(C#N)c2-c2ccc(OC)cc2)cc1,100*,-2,-3,-254,-25,4
c1ccc(Nc2c3c(nc4ccccc24)CCC3)cc1,76*,.,5,-3,-24,-2
CCOC(=O)c1c(C)n(C)c2ccc(OCC(N)=O)cc12,-4,-8,-14,27,7,0
Cc1cc(C(=O)NNS(=O)(=O)c2ccc(C(C)(C)C)cc2)nn1C(C)(C)C,.,13,.,22,.,0
O=C(NCCCN1CCOCC1)C(=O)N/N=C/c1ccccc1Cl,.,-14,.,12,.,1
Cn1c(=O)n(C)c2cc(S(=O)(=O)NCc3ccccc3)ccc21,99*,4,1,4,4,1
CCCN1C2CCCC1CC(NC(=S)Nc1cc(C)cc(C)c1)C2 (stereo unspecified),54*,3,-7,-12,-2,-1
O=[N+]([O-])c1cccc(Cl)c1NCCNc1ncc(C(F)(F)F)cc1Cl,-6,-14,-4,79*,0,2
O=C(CN1CCN(Cc2ccc3c(c2)OCO3)CC1)N1CCc2[nH]c3ccccc3c2C1,82*,-7,-4,2,6,0
CCOc1ccc(C(=O)NC(=S)Nc2ccc(N3CCC(C)CC3)cc2)cc1[N+](=O)[O-],87*,9,3,-12,9,-3
CCCCNCC(=O)Nc1sc(C)c(C)c1C(=O)OCC,4,1,-9,53,-1,4
Cc1ccc2cc3c(NC(=O)C(C)C)nn(C)c3nc2c1,7,-14,1,78*,-6,3
Cc1cc(/C=C(/C#N)c2cccc(F)c2)c(C)n1-c1cccnc1,99*,1,0,31,-2,-1
SMILES,Lmaj promast,Rad51 HR inh,PKD1 kinase inh,CHOP inh,Arbovirus inh,Wee1 stabilizer
Oc1ccc2ccccc2c1CNc1cnc2ccccc2c1,-5,-5,1,87*,8,0
COc1ccc(C)cc1NC(=O)CN1CCN(CC(=O)Nc2ccccc2F)CC1,7,.,1,79*,-3,-2
CCOc1ccc(CN2CCN(Cc3nc4c(s3)CCCC4)CC2CCO)cc1 (stereo unspecified),11,4,7,25,-1,2
O=C(Cn1sc2ccccc2c1=O)NC12CC3CC(CC(C3)C1)C2,100*,0,-3,90*,-39,-1
Cc1cccc2c1N(CCCOc1ccccc1)C(=O)C2=O,-1,-3,5,23,1,3
Cc1ccc(S(=O)(=O)Nc2ccccc2/C=N/c2nc3ccccc3n2C(C)C)cc1,58*,.,8,-3,16,1
O=C(Nc1cccc(NC(=O)c2cccs2)c1)c1ccc2c(c1)OCCO2,22,-22,-8,9,-27,2
O=C(c1ccco1)N(Cc1cccc([N+](=O)[O-])c1)c1ccc(Br)cc1,29,.,6,9,-1,0
CCN(CC)S(=O)(=O)c1ccc(NC(=S)NC(=O)C(C)C)cc1,72*,8,-10,34,-6,0
C=CCOC(=O)C1=C[C@H](c2coc3ccccc3c2=O)C[C@H](OCCCCO)O1,.,-5,.,.,.,.
CC(C)N=C(NS(=O)(=O)c1ccc(Br)cc1)c1ccc(Cl)cc1,2,.,-12,10,-6,2
C=CCN(c1cccc(C(F)(F)F)c1)S(=O)(=O)c1cccc(C(=O)OCC(=O)Nc2ccccc2)c1,42,1,-4,24,-1,0
Cn1c(SCC(=O)N2CCc3ccccc3C2)nnc1-c1cccs1,78*,-12,5,18,7,3
O=C(NC1CCCCC1)C(c1ccncc1)N(Cc1ccccc1)C(=O)c1ccc(-c2ccccc2)[nH]1 (stereo unspecified),99*,.,-14,34,-27,-1
Cc1[nH]c(=O)[nH]c(=O)c1S(=O)(=O)N(CC(C)C)CC(C)C,8,1,4,-1,6,3
O=C(N/C(=C\c1cccc([N+](=O)[O-])c1)C(=O)N(CCO)CCO)c1ccco1,-3,-61,-1,17,5,7
CCn1c(NC(=O)c2ccc(F)cc2)c2ccccc2nc1=O,3,-3,6,10,-1,2
C=CCOc1c(Br)cc(/C=N/Nc2ccc(C(=O)O)cc2)cc1OCC,-14,-5,0,56,31*,-1
CN1CCN(S(=O)(=O)c2ccc(NC(=O)Nc3cccc(Cl)c3)cc2)CC1,98*,11,0,32,-41,1
Cc1ccc(-c2nnnn2-c2ccc(C)cc2)cc1,33,5,0,7,5,2
CC(C)CCSc1nc2[nH]ncc2c(=O)[nH]1,3,12,-7,10,-14,2
Cc1ccc(C(=O)N2C(CC(=O)Nc3ccc(Cl)cc3)C(=O)NC3CCCCC32)cc1 (stereo unspecified),-5,7,6,12,-20,6
O=C(NNc1ncnc2ccccc12)c1cccc(Cl)c1,.,14,.,-11,.,5
OC(COc1cccc2ccccc12)CN1CCN(c2ccccc2)CC1 (stereo unspecified),.,18,.,51,.,1
